Data set [1] relates to Caco-2. The experiment in a line: Induction of human ApoA-1 gene expression in human Caco-2 cells co-transfected with luc-beta-galactosidase after 48 hrs assessed as luciferase activity by luminometer relative to control. The data set is classed as functional. In a few lines: (§1)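 Caco-2 cells stably carrying an ApoA-I promoter–luciferase reporter (co-transfected with pRSV-β-galactosidase as transfection control; selected in MEM with 20% calf serum and 0.5 mg/mL G418). Cells seeded, 24 h at 37 °C in 5% CO2, then starved 24 h in 0.5% FBS selection medium. Compounds added at 15 µM in 0.01% DMSO for 48 h. Cells lysed, luciferase read by luminometer and normalized to Bradford protein. Fold induction is taken against untreated cells and against resveratrol, which is run in each experiment.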

Data set [2] deals with Caco-2. Kind of data set: Induction of human ApoA-1 gene expression in human Caco-2 cells co-transfected with luc-beta-galactosidase after 48 hrs assessed as luciferase activity by luminometer relative to resveratrol. The data set is classed as functional. The essentials:
as §1

For data set [3], the system named is Caco-2. Kind of data set: Cytotoxicity against human Caco-2 cells. The data set is classed as cell-based.
Data set [4] concerns Caco-2. Kind of data set: Induction of human ApoA-1 gene expression in human Caco-2 cells co-transfected with luc-beta-galactosidase at 15 uM after 48 hrs assessed as luciferase activity by luminometer relative to control. The data set is classed as functional. In a few lines:
as §1

The values that follow come from ChEMBL document CHEMBL1157841, “Stilbene analogs as inducers of apolipoprotein-I transcription” (Eur J Med Chem, 2010).

The structures appear in SMILES notation.

Take `O=S(=O)(Nc1ccc(O)cc1)c1ccc(O)cc1`: the “fold change (FC)” value is given as 1.3 in the data set on Caco-2 [1] and 0.4 with Caco-2 [2].
On to `Oc1ccc(-c2nnc(-c3cccc(O)c3)o2)cc1`, for which the “fold change (FC)” value in the data set on Caco-2 [1] is recorded as 3.7; in the data set on Caco-2 [2] it was 0.9. Besides, the Activity entry in the data set with Caco-2 [3] is given as “Non-toxic”.
For `Oc1cccc(-c2nnc(-c3ccccc3)o2)c1`, the entries for the “fold change (FC)” value in the data set with Caco-2 [1] and in the data set with Caco-2 [2] were 2.2 and 0.6, respectively. Further, the Activity result with Caco-2 [3] is reported as “Non-toxic”.
With `OCc1cccc(-c2nnc(-c3ccc(O)cc3)o2)c1`, the “fold change (FC)” value with Caco-2 [1] came to 1.4; with Caco-2 [2], 0.5. The Activity entry with Caco-2 [3] is given as “Non-toxic”.
For the compound `CC(=O)Nc1cc(O)ccc1/C=C/c1ccc(O)cc1`, the “fold change (FC)” value in the data set with Caco-2 [1] came out at 0.9; in the data set with Caco-2 [2], 0.3.
Taken in the same sequence, the figures for `CS(=O)(=O)c1cc(O)ccc1/C=C/c1ccc(O)cc1` were 2 and 0.7.
With `O=[N+]([O-])c1cc(O)ccc1/C=C/c1ccc(O)cc1`, the “fold change (FC)” value with Caco-2 [1] was 9.4; in the data set on Caco-2 [2] it was 2.8.
The corresponding values for `COc1cc(O)ccc1/C=C/c1ccc(O)cc1` are 12.5 and 4.6.
In the case of `OCc1cc(O)ccc1/C=C/c1ccc(O)cc1`, the “fold change (FC)” value in the data set with Caco-2 [1] was found to be 2; in the data set on Caco-2 [2], 0.5.
Consider `CN(C)C(=O)c1cc(O)ccc1/C=C/c1ccc(O)cc1`, for which the results for the “fold change (FC)” value in the data set with Caco-2 [1] and in the data set on Caco-2 [2] were 1.1 and 0.2, respectively.
In the case of `Nc1cc(O)ccc1/C=C/c1ccc(O)cc1`, the “fold change (FC)” value in the data set on Caco-2 [1] is 3.2; in the data set with Caco-2 [2] it was 0.9.
As for `CCOC(=O)c1cc(/C=C/c2ccc(O)cc2)ccc1O`, the figures for the “fold change (FC)” value in the data set with Caco-2 [1] and with Caco-2 [2] were 1.1 and 0.4, respectively.
`NC(=O)c1cc(/C=C/c2ccc(O)cc2)ccc1O`: the “fold change (FC)” value in the data set with Caco-2 [1] came to 2.7; in the data set on Caco-2 [2], 0.7.
Turning to `O=C(Nc1ccccc1)c1ccc(O)cc1`, the results for the “fold change (FC)” value with Caco-2 [1] and in the data set with Caco-2 [2] were 1.7 and 0.5, respectively.
`O=C(O)c1cc(/C=C/c2ccc(O)cc2)ccc1O`: the figures for the “fold change (FC)” value with Caco-2 [1] and in the data set with Caco-2 [2] were 1.2 and 0.4, respectively.
Turning to `Oc1ccc(/C=C/c2ccc(O)nc2)cc1`, the “fold change (FC)” value with Caco-2 [1] was determined as 1.1; with Caco-2 [2], 0.4.
As to `Oc1ccc(-c2nnc(-c3ccccc3)o2)cc1`, the entries for the “fold change (FC)” value in the data set on Caco-2 [1] and in the data set with Caco-2 [2] were 1.9 and 0.5, respectively. Besides, the Activity entry in the data set with Caco-2 [3] was “Non-toxic”.
As for `Oc1ccc(/N=N/c2ccc(O)cc2)cc1`, the “fold change (FC)” value amounted to 3.4 in the data set with Caco-2 [1] and 1.3 in the data set with Caco-2 [2].
On to `O=C(Nc1ccc(O)cc1)c1ccccc1`, for which the “fold change (FC)” value in the data set with Caco-2 [1] was found to be 1.7; in the data set on Caco-2 [2] it was 0.6.
On to `O=C(Nc1ccc(O)cc1)c1ccc(O)cc1`, for which the “fold change (FC)” value in the data set on Caco-2 [1] is recorded as 1.9; in the data set on Caco-2 [2] it was 0.7.
In the case of `Oc1ccc(CCc2ccc(O)cc2)cc1`, the “fold change (FC)” value in the data set on Caco-2 [1] stood at 3.9; in the data set on Caco-2 [2], 1.
Regarding `Oc1ccc(/C=C/c2cc(O)cc(O)c2)cc1` [RESVERATROL], the “fold change (FC)” value in the data set with Caco-2 [4] turned out to be 2.6.
Regarding `Oc1ccc(/C=C/c2ccc(O)cc2)cc1` [TRANS-4,4'-DIHYDROXYSTILBENE], the “fold change (FC)” value is listed as 5.1 in the data set on Caco-2 [1] and 1.6 in the data set on Caco-2 [2].
